Test results published in ChEMBL document CHEMBL1121917, “Structure--activity relationships in a broad-spectrum anthelmintic series. Acid chloride phenylhydrazones. 1. Aryl substitutions and chloride variations” (1981).

Key:
Canis familiaris [1] = species: Canis familiaris; test: Percent reduction in Uncinaria eggs per gram, after oral treatment of 100 mg/dog dose of compound in a single treatment; assay type: functional, Canis lupus familiaris, Egg
Procedure, shortened: (§1)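 Dogs naturally infected with Toxascaris leonina were experimentally infected with mixed Ancylostoma caninum and Uncinaria stenocephala larvae. Finely ground compound was given orally in gelatin capsules. Three egg count determinations were made before and three after treatment in each experiment.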

Canis familiaris [2] = species: Canis familiaris; test: Percent reduction in Uncinaria eggs per gram, after oral treatment of 200 mg/dog dose of compound in a single treatment; assay type: functional, Canis lupus familiaris, Egg; procedure, shortened: as §1
Canis familiaris [3] = species: Canis familiaris; test: Percent reduction in Toxascaris eggs per gram, after oral treatment of 200 mg/dog dose of compound in a single treatment; assay type: functional, Canis lupus familiaris, Egg; procedure, shortened: as §1
Canis familiaris [4] = species: Canis familiaris; test: Percent reduction in Toxascaris eggs per gram, after oral treatment of 100 mg/dog dose of compound in a single treatment; assay type: functional, Canis lupus familiaris, Egg; procedure, shortened: as §1
Mus musculus [5] = species: Mus musculus; test: Percent clearance of Nematospiroides dubius from mouse after oral treatment of 1.87 mg/mouse/day; assay type: functional
Procedure, shortened: (§2)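 Mice naturally carrying Syphacia obvelata were experimentally infected with Nematospiroides dubius and Hymenolepis nana, then grouped after a 2-week prepatency. Finely ground compound was suspended in aqueous 0.10% carboxymethylcellulose, 0.04% polysorbate 80 and 0.0042% polyparaben, and 0.1 mL was given orally by cannula once daily for 4 days to five mice. Necropsy followed 2 days later, scoring presence or absence of each parasite. Control clearance was subtracted from the treated clearance.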

Mus musculus [6] = species: Mus musculus; test: Percent clearance of Syphacaia obvelata from mouse after oral treatment of 1.87 mg/mouse/day; assay type: functional; procedure, shortened: as §2
Ovis aries [7] = test: Percent reduction in Haemonchus eggs per gram, after treatment with 325 mg/kg dose of compound perorally in sheep; assay type: functional, Egg; details: route oral
Procedure, shortened: (§3)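 Naturally parasitized lambs were dosed orally at the stated mg/kg. Dosing was either as a suspension of finely ground compound by stomach tube, or as ground compound weighed into gelatin capsules and given by balling gun. Activity was scored by the clinical test method: the decrease in posttreatment helminth eggs per gram.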

Canis familiaris [8] = species: Canis familiaris; test: Percent reduction in Uncinaria eggs per gram, after treatment with 200 mg/dog dose of compound in a single treatment; assay type: functional, Canis lupus familiaris, Egg; procedure, shortened: as §1
Ovis aries [9] = test: Percent reduction in Haemonchus eggs per gram, after treatment with 450 mg/kg dose of compound perorally in sheep; assay type: functional, Egg; details: route oral; procedure, shortened: as §3
Ovis aries [10] = test: Percent reduction in Trichuris eggs per gram, after treatment with 325 mg/kg dose of compound perorally in sheep; assay type: functional, Egg; details: route oral
Canis familiaris [11] = species: Canis familiaris; test: Percent reduction in Ancylostoma eggs per gram, after treatment with 200 mg/dog dose of compound in a single treatment; assay type: functional, Canis lupus familiaris, Egg
Procedure, shortened: (§4)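 Dogs naturally infected with Toxascaris leonina were experimentally infected with mixed Ancylostoma caninum and Uncinaria stenocephala larvae. Finely ground compound was given orally in gelatin capsules. Fecal egg counts were taken three times before and three times after treatment, and activity was taken as the fall in egg counts.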

Ovis aries [12] = test: Percent reduction in Moniezia eggs per gram, after treatment with 400 mg/kg dose of compound perorally in sheep; assay type: functional, Egg; details: route oral; procedure, shortened: as §3
Ovis aries [13] = test: Percent reduction in Trichostrongylus eggs per gram, after treatment with 400 mg/kg dose of compound perorally in sheep; assay type: functional, Egg; details: route oral
Procedure, shortened: (§5)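 Naturally parasitized lambs, dosed orally either with a suspension by stomach tube or with finely ground compound in gelatin capsules by balling gun. Activity was scored by the clinical test method, meaning a significant fall in helminth egg counts after treatment.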

Ovis aries [14] = test: Percent reduction in Trichuris eggs per gram, after treatment with 400 mg/kg dose of compound perorally in sheep; assay type: functional, Egg; details: route oral; procedure, shortened: as §5
Ovis aries [15] = test: Percent reduction in Trichuris eggs per gram, after treatment with 450 mg/kg dose of compound perorally in sheep; assay type: functional, Egg; details: route oral; procedure, shortened: as §5
Canis familiaris [16] = species: Canis familiaris; test: Percent reduction in Uncinaria eggs per gram, after oral treatment of 175 mg/dog dose of compound in a single treatment; assay type: functional, Canis lupus familiaris, Egg
Ovis aries [17] = test: Percent reduction in Nematodirus eggs per gram, after treatment with 450 mg/kg dose of compound perorally in sheep; assay type: functional, Egg; details: route oral; procedure, shortened: as §3
Ovis aries [18] = test: Percent reduction in Haemonchus eggs per gram, after treatment with 250 mg/kg dose of compound perorally in sheep; assay type: functional, Egg; details: route oral; procedure, shortened: as §3
Ovis aries [19] = test: Percent reduction in Ostertagia eggs per gram, after treatment with 325 mg/kg dose of compound perorally in sheep; assay type: functional, Egg; details: route oral; procedure, shortened: as §5
Ovis aries [20] = test: Percent reduction in Ostertagia eggs per gram, after treatment with 400 mg/kg dose of compound perorally in sheep; assay type: functional, Egg; details: route oral; procedure, shortened: as §5
Ovis aries [21] = test: Percent reduction in Ostertagia eggs per gram, after treatment with 250 mg/kg dose of compound perorally in sheep; assay type: functional, Egg; details: route oral; procedure, shortened: as §5
Canis familiaris [22] = species: Canis familiaris; test: Percent reduction in Toxascaris eggs per gram, after treatment with 200 mg/dog dose of compound in a single treatment; assay type: functional, Canis lupus familiaris, Egg; procedure, shortened: as §1
Ovis aries [23] = test: Percent reduction in Ostertagia eggs per gram, after treatment with 450 mg/kg dose of compound perorally in sheep; assay type: functional, Egg; details: route oral; procedure, shortened: as §5
Ovis aries [24] = test: Percent reduction in Strongyloides eggs per gram, after treatment with 450 mg/kg dose of compound perorally in sheep; assay type: functional, Egg; details: route oral; procedure, shortened: as §5
Ovis aries [25] = test: Percent reduction in Trichostrongylus eggs per gram, after treatment with 325 mg/kg dose of compound perorally in sheep; assay type: functional, Egg; details: route oral
Ovis aries [26] = test: Percent reduction in Oesophagostomum eggs per gram, after treatment with 250 mg/kg dose of compound perorally in sheep; assay type: functional, Egg; details: route oral; procedure, shortened: as §3
Ovis aries [27] = test: Percent reduction in Oesophagostomum eggs per gram, after treatment with 450 mg/kg dose of compound perorally in sheep; assay type: functional, Egg; details: route oral; procedure, shortened: as §3
Ovis aries [28] = test: Percent reduction in Haemonchus eggs per gram, after treatment with 400 mg/kg dose of compound perorally in sheep; assay type: functional, Egg; details: route oral; procedure, shortened: as §3
Ovis aries [29] = test: Percent reduction in Trichuris eggs per gram, after treatment with 250 mg/kg dose of compound perorally in sheep; assay type: functional, Egg; details: route oral; procedure, shortened: as §5
Ovis aries [30] = test: Percent reduction in Strongyloides eggs per gram, after treatment with 250 mg/kg dose of compound perorally in sheep; assay type: functional, Egg; details: route oral; procedure, shortened: as §5
Ovis aries [31] = test: Percent reduction in Strongyloides eggs per gram, after treatment with 325 mg/kg dose of compound perorally in sheep; assay type: functional, Egg; details: route oral; procedure, shortened: as §5
Canis familiaris [32] = species: Canis familiaris; test: Percent reduction in Ancylostoma eggs per gram, after oral treatment of 175 mg/dog dose of compound in a single treatment; assay type: functional, Canis lupus familiaris, Egg; procedure, shortened: as §4
Ovis aries [33] = test: Percent reduction in Nematodirus eggs per gram, after treatment with 250 mg/kg dose of compound perorally in sheep; assay type: functional, Egg; details: route oral; procedure, shortened: as §3
Ovis aries [34] = test: Percent reduction in Trichostrongylus eggs per gram, after treatment with 250 mg/kg dose of compound perorally in sheep; assay type: functional, Egg; details: route oral
Ovis aries [35] = test: Percent reduction in Cooperia eggs per gram, after treatment with 400 mg/kg dose of compound perorally in sheep; assay type: functional, Egg; details: route oral
Procedure, shortened: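 Naturally parasitized lambs received compound orally, either as the aqueous suspension by stomach tube or as finely ground powder in gelatin capsules by balling gun. Activity was judged by the clinical test method, as a significant decrease in posttreatment helminth egg counts.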

Ovis aries [36] = test: Percent reduction in Trichostrongylus eggs per gram, after treatment with 450 mg/kg dose of compound perorally in sheep; assay type: functional, Egg; details: route oral; procedure, shortened: as §5

Compound: Cl/C(=N\Nc1ccccc1)c1ccc(I)cc1
- Reduction (Canis familiaris [1]): 41%
- Reduction (Canis familiaris [2]): 63%
- Reduction (Canis familiaris [3]): 100%
- Reduction (Canis familiaris [4]): 0%
- Parasite_Clearance (Mus musculus [5]): 80%
- Parasite_Clearance (Mus musculus [6]): 100%

Compound: Cl/C(=N\Nc1c(Cl)cc(Cl)cc1Cl)c1ccccc1
- Reduction (Ovis aries [7]): 99%
- Reduction (Canis familiaris [8]): 59%
- Reduction (Ovis aries [9]): 94%
- Reduction (Ovis aries [10]): 0%
- Reduction (Canis familiaris [11]): 87%
- Reduction (Ovis aries [12]): 100%
- Reduction (Ovis aries [13]): 77%
- Reduction (Ovis aries [14]): 14%
- Reduction (Ovis aries [15]): 29%
- Reduction (Canis familiaris [16]): 26%
- Reduction (Ovis aries [17]): 63%
- Reduction (Ovis aries [18]): 98%
- Reduction (Ovis aries [19]): 98%
- Reduction (Ovis aries [20]): 100%
- Reduction (Ovis aries [21]): 100%
- Reduction (Canis familiaris [22]): 67%
- Reduction (Ovis aries [23]): 100%
- Reduction (Ovis aries [24]): 100%
- Parasite_Clearance (Mus musculus [5]): 80%
- Reduction (Ovis aries [25]): 33%
- Parasite_Clearance (Mus musculus [6]): 20%
- Reduction (Ovis aries [26]): 95%
- Reduction (Ovis aries [27]): 0%
- Reduction (Ovis aries [28]): 85%
- Reduction (Ovis aries [29]): 63%
- Reduction (Ovis aries [30]): 95%
- Reduction (Ovis aries [31]): 79%
- Reduction (Canis familiaris [32]): 31%
- Reduction (Ovis aries [33]): 82%
- Reduction (Ovis aries [34]): 98%
- Reduction (Ovis aries [35]): 100%
- Reduction (Ovis aries [36]): 100%
